Assay results as given in ChEMBL document CHEMBL5678806, “NMS-P937, an orally available, specific small-molecule polo-like kinase 1 inhibitor with antitumor activity in solid and hematologic malignancies” (Mol Cancer Ther, 2012).
Calls of active or inactive are those of the source. The rule behind the calls is not given here.

Columns and labels:
[1] = target: Insulin receptor-related protein (Homo sapiens) (UniProt P14616); assay: Inhibition of N-terminal 6His-tagged recombinant human IRR (944 to 1266 residues) expressed in baculovirus infected Sf21 cells assessed as residual activity at 0.1 uM relative to control
[2] = target: Protein kinase C beta type (Homo sapiens, UniProt P05771); assay: Inhibition of N-terminal His6-tagged recombinant human PKCbetaI (2 to end) expressed in Sf21 cells assessed as residual activity at 0.1 uM relative to control
[3] = target: Fibroblast growth factor receptor 4 (Homo sapiens) (UniProt P22455); assay: Inhibition of N-terminal His6-tagged recombinant human FGFR4 (442 to 755 residues) expressed in baculovirus infected Sf21 cells assessed as residual activity at 1 uM relative to control
[4] = Cmax in nu/nu mouse at 10 mg/kg, iv by LC-MS analysis; assay type: ADME, organism-based; details: in vivo
[5] = target: Tyrosine-protein kinase Fes/Fps (Homo sapiens) (UniProt P07332); assay: Inhibition of N-terminal His6-tagged recombinant full length human Fes expressed in baculovirus infected Sf21 cells assessed as residual activity at 1 uM relative to control
[6] = Volume of distribution at steady state in Beagle dog at 5 mg/kg, iv by LC-MS analysis; assay type: ADME, organism-based, Canis lupus familiaris; details: in vivo, read-out: Vdss
[7] = target: Tyrosine-protein kinase Fer (Homo sapiens) (UniProt P16591); assay: Inhibition of N-terminal His6 tagged recombinant human Fer (541 to end residues) expressed in baculovirus infected Sf21 cells assessed as residual activity at 0.1 uM relative to control
[8] = target: Phosphorylase b kinase gamma catalytic chain, liver/testis isoform (Homo sapiens) (UniProt P15735); assay: Inhibition of GST-tagged recombinant human PhKgamma2 (1 to 301 residues) expressed in E. coli assessed as residual activity at 1 uM relative to control
[9] = Clearance in Beagle dog at 5 mg/kg, iv by LC-MS analysis; assay type: ADME, organism-based, Canis lupus familiaris; details: in vivo
[10] = test system: KU812 cell line; assay: Antiproliferative activity against human KU812 cell line assessed as inhibition of cell growth incubated for 72 hrs by cell-titer glo assay; assay type: functional, cell-based; details: KU812, 72 h
Summary of the method: (§1)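 Cells seeded at 10,000–30,000/cm² (adherent) or 100,000/mL (nonadherent) in medium with 10% fetal calf serum; after 24 h, treated in duplicate with serial dilutions for 72 h. Viable cell number read by CellTiter-Glo luminescence; IC50 from sigmoidal fit; at least two independent experiments.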

[11] = target: Macrophage-stimulating protein receptor (Homo sapiens) (UniProt Q04912); assay: Inhibition of N-terminal GST-tagged recombinant human Ron (983 to end residues) expressed in baculovirus infected Sf21 cells assessed as residual activity at 1 uM relative to control
[12] = target: Serine/threonine-protein kinase DCLK2 (Homo sapiens) (UniProt Q8N568); assay: Inhibition of N-terminal 6His-tagged recombinant human DCAMKL2 (376 to end residues) expressed in baculovirus infected Sf21 cells assessed as residual activity at 1 uM relative to control
[13] = test system: 1A9/ptx-22; assay: Antiproliferative activity against human 1A9/ptx-22 cells assessed as inhibition of cell growth incubated for 72 hrs by cell-titer glo assay; assay type: functional, cell-based; details: 1A9/ptx-22, 72 h
Summary of the method: (§2)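 Cells seeded 10,000–30,000/cm² (adherent) or 100,000/mL (suspension) in medium with 10% fetal calf serum; after 24 h treated in duplicate with serial dilutions for 72 h. Viable cells read by CellTiter-Glo luminescence; IC50 from sigmoidal fit; at least two independent experiments.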

[14] = target: Cytoplasmic tyrosine-protein kinase BMX (Homo sapiens) (UniProt P51813); assay: Inhibition of recombinant human Bmx assessed as residual activity at 0.1 uM relative to control
[15] = test system: NHDF; assay: Induction of DNA damage in human NHDF cells assessed as H2AX phosphorylation at 0.5 to 1 uM incubated for 8 hrs followed by compound washout and measured after 24 to 48 hrs by Western blotting analysis; assay type: toxicity, cell-based; details: dose 0.5-1 µM
[16] = target: Serine/threonine-protein kinase pim-2 (Homo sapiens, UniProt Q9P1W9); assay: Inhibition of PIM2 (unknown origin) in presence of [gamma-33P]ATP
[17] = target: Activated CDC42 kinase 1 (Homo sapiens, UniProt Q07912); assay: Inhibition of N-terminal GST-tagged recombinant human ACK1 (1 to 389 residues) expressed in baculovirus infected Sf21 cells assessed as residual activity at 1 uM relative to control
[18] = test system: SK-MES-1; assay: Antiproliferative activity against human SK-MES-1 cells assessed as inhibition of cell growth incubated for 72 hrs by cell-titer glo assay; assay type: functional, cell-based; details: SK-MES-1, 72 h
[19] = test system: HCC1395; assay: Antiproliferative activity against human HCC1395 cells assessed as inhibition of cell growth incubated for 72 hrs by cell-titer glo assay; assay type: functional, cell-based; details: HCC1395, 72 h; summary of the method: as §1
[20] = test system: A2780; assay: In vivo inhibition of PLK1 in human A2780 cells xenografted in nu/nu mouse assessed as decreased TCTP phosphorylation on Ser46 at 90 to 120 mg/kg, po administered for 6 to 12 hrs by Western blotting analysis; assay type: functional, organism-based; details: dose lower 90.0 mg/kg, dose upper […], time lower 6.0 hrs
[21] = target: Ephrin type-B receptor 3 (Homo sapiens) (UniProt P54753); assay: Inhibition of N-terminal His6-tagged recombinant human EphB3 (599 to 920 residues) expressed in baculovirus infected Sf21 cells assessed as residual activity at 1 uM relative to control
[22] = test system: NCI-H522; assay: Antiproliferative activity against human NCI-H522 cells assessed as inhibition of cell growth incubated for 72 hrs by cell-titer glo assay; assay type: functional, cell-based; details: NCI-H522, 72 h
Summary of the method: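 Cells from ATCC or ECACC, kept in supplier-recommended medium with 1% penicillin-streptomycin at 37°C, 5% CO₂. Seeded at 10,000–30,000/cm² (adherent) or 100,000/mL (nonadherent) in medium with 10% fetal calf serum. Dosed after 24 h in duplicate with serial dilutions. Viable cells read by CellTiter-Glo 72 h later. IC50 from sigmoidal fit. At least two independent experiments.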

[23] = Cmax in Sprague-Dawley rat at 10 mg/kg, iv by LC-MS analysis; assay type: ADME, organism-based; details: in vivo
[24] = Antiproliferative activity against human GM03798 cells assessed as inhibition of cell growth incubated for 72 hrs by cell-titer glo assay; assay type: functional, cell-based; details: GM03798, 72 h; summary of the method: as §2
[25] = target: Epidermal growth factor receptor (Homo sapiens, UniProt P00533); assay: Inhibition of EGFR1 (unknown origin) in presence of [gamma-33P]ATP
[26] = test system: LP-1; assay: Antiproliferative activity against human LP-1 cells assessed as inhibition of cell growth incubated for 72 hrs by cell-titer glo assay; assay type: functional, cell-based; details: LP-1, 72 h; summary of the method: as §1

Chain of Serine/threonine-protein kinase pim-2 (Q9P1W9 whole entry, the tested form may be a part): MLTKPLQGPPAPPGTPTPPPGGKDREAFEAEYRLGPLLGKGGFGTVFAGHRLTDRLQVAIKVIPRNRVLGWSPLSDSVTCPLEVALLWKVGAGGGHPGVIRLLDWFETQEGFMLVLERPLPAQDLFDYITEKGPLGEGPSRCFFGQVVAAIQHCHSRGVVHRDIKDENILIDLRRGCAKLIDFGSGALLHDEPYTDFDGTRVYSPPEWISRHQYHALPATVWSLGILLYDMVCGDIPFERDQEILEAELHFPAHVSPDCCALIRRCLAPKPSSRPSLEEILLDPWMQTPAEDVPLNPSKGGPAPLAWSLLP
Chain of Tyrosine-protein kinase Fes/Fps (Homo sapiens) (P07332 whole entry): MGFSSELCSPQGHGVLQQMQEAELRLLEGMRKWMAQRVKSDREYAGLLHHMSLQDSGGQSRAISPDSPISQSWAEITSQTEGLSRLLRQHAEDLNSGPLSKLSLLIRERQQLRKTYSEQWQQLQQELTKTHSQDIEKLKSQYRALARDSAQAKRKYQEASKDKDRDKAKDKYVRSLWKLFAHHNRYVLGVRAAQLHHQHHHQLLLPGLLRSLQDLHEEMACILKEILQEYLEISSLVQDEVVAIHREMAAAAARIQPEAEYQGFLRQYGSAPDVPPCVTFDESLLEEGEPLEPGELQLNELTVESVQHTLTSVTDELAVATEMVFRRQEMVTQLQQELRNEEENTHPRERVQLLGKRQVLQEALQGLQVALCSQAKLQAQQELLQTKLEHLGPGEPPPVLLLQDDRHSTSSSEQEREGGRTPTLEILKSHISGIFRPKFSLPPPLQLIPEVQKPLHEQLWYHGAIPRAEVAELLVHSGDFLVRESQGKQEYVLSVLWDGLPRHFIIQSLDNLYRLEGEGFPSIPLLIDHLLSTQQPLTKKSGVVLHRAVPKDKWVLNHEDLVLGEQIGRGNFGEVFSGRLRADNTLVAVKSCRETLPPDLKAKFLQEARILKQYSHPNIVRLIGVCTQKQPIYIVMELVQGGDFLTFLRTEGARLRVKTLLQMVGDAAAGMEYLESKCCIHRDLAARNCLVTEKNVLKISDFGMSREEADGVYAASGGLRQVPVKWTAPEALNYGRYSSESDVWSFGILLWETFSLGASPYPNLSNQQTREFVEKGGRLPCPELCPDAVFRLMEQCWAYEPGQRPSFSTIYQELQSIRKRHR
Chain of Epidermal growth factor receptor (P00533 whole entry): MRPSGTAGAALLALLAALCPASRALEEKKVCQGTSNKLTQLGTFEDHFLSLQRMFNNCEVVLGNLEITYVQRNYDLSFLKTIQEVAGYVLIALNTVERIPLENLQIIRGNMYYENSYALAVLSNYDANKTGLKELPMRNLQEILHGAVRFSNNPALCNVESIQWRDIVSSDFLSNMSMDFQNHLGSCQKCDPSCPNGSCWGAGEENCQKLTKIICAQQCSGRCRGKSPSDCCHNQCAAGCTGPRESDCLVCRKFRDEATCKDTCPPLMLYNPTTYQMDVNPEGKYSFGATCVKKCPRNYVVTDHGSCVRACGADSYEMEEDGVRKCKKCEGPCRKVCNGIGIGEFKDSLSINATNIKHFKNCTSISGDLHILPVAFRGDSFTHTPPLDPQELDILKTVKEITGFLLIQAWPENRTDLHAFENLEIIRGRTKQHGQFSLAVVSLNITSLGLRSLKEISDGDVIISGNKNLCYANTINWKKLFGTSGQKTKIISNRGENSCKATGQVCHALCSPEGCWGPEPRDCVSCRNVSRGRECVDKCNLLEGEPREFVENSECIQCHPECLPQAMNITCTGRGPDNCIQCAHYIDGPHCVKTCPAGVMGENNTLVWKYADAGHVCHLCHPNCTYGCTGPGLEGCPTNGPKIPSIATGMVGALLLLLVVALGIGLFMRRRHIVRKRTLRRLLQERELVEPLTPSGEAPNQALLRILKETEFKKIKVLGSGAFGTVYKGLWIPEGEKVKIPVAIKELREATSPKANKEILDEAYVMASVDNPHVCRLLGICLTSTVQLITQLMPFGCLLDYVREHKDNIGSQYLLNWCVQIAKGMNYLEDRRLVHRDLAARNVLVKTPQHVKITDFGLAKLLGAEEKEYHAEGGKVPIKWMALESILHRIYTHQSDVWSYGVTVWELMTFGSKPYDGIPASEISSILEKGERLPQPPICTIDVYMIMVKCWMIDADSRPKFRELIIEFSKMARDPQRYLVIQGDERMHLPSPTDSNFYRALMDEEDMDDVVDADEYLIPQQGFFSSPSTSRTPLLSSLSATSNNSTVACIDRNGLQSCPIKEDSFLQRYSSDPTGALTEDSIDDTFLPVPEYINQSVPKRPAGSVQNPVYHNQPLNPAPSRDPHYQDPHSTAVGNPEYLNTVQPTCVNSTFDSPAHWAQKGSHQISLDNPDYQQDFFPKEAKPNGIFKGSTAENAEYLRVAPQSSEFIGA
Chain of Cytoplasmic tyrosine-protein kinase BMX (Homo sapiens) (P51813 whole entry): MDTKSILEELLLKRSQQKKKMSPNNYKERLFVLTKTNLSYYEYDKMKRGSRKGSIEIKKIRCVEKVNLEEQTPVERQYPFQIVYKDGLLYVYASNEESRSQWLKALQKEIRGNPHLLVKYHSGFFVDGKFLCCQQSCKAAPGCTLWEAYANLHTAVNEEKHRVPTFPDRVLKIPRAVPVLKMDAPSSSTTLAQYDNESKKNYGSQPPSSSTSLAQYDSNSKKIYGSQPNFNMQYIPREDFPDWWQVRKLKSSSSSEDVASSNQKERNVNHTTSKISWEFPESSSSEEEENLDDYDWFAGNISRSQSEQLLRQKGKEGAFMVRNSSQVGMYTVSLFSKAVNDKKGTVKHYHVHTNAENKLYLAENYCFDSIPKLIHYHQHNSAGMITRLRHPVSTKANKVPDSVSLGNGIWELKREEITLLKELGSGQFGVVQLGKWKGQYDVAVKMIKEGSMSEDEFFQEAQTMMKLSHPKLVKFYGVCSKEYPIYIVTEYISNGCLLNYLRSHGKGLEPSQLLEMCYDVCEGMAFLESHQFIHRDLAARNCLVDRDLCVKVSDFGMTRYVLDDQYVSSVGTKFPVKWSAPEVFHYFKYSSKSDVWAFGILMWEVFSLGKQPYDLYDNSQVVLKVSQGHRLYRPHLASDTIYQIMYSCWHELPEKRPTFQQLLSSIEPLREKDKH
Chain of Insulin receptor-related protein (Homo sapiens) (P14616 27-742 limits assumed): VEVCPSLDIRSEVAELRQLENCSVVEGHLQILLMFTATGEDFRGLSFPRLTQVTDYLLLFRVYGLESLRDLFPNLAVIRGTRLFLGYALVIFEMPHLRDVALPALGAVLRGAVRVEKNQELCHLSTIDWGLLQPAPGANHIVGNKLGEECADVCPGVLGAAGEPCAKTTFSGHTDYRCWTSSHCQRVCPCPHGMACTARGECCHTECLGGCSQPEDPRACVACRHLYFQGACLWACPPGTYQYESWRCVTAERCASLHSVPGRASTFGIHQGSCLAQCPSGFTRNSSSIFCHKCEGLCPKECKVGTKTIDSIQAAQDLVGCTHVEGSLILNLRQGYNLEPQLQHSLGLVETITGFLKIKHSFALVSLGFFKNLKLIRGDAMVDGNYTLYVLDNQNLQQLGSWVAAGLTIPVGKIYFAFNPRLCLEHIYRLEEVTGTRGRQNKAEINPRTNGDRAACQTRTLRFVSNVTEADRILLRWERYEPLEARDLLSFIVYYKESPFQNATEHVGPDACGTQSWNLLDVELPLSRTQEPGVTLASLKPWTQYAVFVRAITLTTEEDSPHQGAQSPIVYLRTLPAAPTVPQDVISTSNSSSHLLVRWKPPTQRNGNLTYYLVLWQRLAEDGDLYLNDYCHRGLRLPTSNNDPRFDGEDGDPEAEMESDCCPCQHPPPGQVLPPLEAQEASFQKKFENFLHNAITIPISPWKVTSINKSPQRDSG
Chain of Insulin receptor-related protein (Homo sapiens) (P14616 747-1297 limits assumed): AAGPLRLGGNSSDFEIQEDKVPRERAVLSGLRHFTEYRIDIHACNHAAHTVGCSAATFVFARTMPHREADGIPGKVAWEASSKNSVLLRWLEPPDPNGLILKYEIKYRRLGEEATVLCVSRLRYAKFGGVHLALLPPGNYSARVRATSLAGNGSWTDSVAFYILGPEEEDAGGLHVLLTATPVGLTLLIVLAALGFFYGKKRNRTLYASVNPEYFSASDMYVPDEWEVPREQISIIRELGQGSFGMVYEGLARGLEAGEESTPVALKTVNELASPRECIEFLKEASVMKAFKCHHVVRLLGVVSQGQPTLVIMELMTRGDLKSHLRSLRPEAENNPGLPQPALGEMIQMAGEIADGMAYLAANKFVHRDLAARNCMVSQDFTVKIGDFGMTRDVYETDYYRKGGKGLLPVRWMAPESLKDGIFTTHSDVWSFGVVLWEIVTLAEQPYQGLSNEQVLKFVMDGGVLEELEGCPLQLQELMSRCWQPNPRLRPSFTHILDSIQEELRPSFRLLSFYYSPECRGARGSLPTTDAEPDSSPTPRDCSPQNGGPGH
Chain of Protein kinase C beta type (P05771 2-671 limits assumed): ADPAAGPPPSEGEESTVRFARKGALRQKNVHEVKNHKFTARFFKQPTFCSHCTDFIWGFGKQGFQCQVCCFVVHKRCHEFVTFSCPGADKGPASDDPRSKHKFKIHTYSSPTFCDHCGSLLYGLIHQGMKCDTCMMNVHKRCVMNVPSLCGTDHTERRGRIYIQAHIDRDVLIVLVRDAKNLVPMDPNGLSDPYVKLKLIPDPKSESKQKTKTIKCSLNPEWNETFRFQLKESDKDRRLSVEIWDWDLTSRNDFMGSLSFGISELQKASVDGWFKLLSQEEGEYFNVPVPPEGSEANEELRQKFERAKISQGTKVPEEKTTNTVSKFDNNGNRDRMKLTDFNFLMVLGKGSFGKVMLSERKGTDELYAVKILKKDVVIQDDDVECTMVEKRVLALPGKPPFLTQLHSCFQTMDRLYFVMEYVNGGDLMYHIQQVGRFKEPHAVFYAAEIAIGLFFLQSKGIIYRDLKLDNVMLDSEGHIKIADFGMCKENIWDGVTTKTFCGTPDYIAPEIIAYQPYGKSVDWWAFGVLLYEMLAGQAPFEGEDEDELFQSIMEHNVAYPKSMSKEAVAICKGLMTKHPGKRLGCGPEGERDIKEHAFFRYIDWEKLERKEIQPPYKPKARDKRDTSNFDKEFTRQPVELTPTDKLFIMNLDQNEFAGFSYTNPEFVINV

Compound CN1CCN(c2ccc(OC(F)(F)F)c(Nc3ncc4c(n3)-c3c(c(C(N)=O)nn3CCO)CC4)c2)CC1 [ONVANSERTIB] has an Activity [1] of 125%, an Activity [2] of 85% and an Activity [3] of 90%. The Cmax [4] was 8.3 µM, the Activity [5] was 30% and the Vd [6] was 9.5 L/kg. It also gave an Activity [7] of 125%, an Activity [8] of 88% and a clearance [9] of 43.8 mL/min/kg. The IC50 [10] was 20 nM, the Activity [11] was 42% and the Activity [12] was 90%. The IC50 [13] was 65 nM, the Activity [14] was 83% and the Activity [15] was “Non-Toxic”. The IC50 [16] was greater than 10000 nM, the Activity [17] was 89% and the IC50 [18] was 367 nM. For the same compound, the IC50 [19] was 49 nM, the inhibition [20] was “Active” and the Activity [21] was 87%. For the same compound, the IC50 [22] was 34 nM, the Cmax [23] was 6.8 µM and the IC50 [24] was 55 nM. It also gave an IC50 [25] greater than 10000 nM and an IC50 [26] of 59 nM.
